ChEMBL document CHEMBL1759890, “3,5-Disubstituted-indole-7-carboxamides: the discovery of a novel series of potent, selective inhibitors of IKK-β” (Bioorg Med Chem Lett, 2011)
Values after ≈ are worked out from the molar mass of the structure shown.

How the values were obtained:
[1] = molecular target: T1, Inhibitor of nuclear factor kappa-B kinase subunit beta (Homo sapiens, UniProt O14920); assay: Inhibition of IKK-beta
T1 sequence (O14920 whole entry): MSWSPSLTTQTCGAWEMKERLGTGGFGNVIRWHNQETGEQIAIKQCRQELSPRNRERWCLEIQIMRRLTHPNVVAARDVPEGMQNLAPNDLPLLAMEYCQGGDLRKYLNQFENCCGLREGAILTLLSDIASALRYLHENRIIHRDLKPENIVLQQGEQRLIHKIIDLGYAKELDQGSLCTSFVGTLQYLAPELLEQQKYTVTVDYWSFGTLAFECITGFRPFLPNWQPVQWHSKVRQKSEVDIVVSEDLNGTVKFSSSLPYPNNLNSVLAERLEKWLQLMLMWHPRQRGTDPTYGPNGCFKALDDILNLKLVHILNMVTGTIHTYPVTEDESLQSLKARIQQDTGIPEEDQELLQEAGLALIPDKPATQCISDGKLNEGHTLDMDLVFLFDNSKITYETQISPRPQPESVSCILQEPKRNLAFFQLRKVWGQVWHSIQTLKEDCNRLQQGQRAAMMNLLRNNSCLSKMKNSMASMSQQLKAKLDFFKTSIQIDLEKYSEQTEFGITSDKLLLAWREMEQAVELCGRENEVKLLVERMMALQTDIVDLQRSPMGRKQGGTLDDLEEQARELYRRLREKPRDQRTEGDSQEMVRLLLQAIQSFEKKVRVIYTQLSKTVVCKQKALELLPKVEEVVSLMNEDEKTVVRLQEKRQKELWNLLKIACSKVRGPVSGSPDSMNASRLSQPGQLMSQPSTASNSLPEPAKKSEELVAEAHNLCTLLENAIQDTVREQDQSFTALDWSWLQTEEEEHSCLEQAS

[2] = molecular target: T2, Inhibitor of nuclear factor kappa-B kinase subunit alpha (Homo sapiens, UniProt O15111); assay: Inhibition of IKK-alpha
T2 sequence (O15111 whole entry): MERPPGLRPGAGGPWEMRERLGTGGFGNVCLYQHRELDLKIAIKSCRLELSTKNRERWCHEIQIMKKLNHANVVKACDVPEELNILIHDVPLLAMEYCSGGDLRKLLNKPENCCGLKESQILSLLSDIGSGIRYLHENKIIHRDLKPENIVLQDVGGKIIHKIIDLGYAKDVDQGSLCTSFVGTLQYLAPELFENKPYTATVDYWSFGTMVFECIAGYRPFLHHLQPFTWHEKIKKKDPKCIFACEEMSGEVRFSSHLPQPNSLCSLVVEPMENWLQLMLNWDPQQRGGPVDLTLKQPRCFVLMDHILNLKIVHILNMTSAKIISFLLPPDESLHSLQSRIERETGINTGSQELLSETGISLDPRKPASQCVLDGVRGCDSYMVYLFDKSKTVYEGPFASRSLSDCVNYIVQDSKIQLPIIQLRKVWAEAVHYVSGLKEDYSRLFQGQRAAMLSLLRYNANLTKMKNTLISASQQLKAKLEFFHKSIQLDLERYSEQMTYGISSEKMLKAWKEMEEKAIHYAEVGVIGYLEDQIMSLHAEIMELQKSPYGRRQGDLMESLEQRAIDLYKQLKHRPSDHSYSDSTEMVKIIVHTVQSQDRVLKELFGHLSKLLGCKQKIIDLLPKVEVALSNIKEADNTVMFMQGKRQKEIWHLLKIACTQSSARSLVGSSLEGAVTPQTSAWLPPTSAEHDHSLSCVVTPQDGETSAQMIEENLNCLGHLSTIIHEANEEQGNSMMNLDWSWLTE
In short: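 Done the same way as the IKK-β TR-FRET assay but with 6-His-tagged full-length IKK-α. Buffer is 50 mM HEPES, 10 mM MgCl₂, 1 mM CHAPS pH 7.4, 1 mM DTT, 0.01% w/v BSA. GST-IκBα substrate 25 nM final, ATP 1 μM final, DMSO below 5% final. Error about ±0.3 log units.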

[3] = molecular target: T3, Inhibitor of nuclear factor kappa-B kinase subunit epsilon (Homo sapiens, UniProt Q14164); assay: Inhibition of IKK-epsilon
T3 sequence (Q14164 whole entry): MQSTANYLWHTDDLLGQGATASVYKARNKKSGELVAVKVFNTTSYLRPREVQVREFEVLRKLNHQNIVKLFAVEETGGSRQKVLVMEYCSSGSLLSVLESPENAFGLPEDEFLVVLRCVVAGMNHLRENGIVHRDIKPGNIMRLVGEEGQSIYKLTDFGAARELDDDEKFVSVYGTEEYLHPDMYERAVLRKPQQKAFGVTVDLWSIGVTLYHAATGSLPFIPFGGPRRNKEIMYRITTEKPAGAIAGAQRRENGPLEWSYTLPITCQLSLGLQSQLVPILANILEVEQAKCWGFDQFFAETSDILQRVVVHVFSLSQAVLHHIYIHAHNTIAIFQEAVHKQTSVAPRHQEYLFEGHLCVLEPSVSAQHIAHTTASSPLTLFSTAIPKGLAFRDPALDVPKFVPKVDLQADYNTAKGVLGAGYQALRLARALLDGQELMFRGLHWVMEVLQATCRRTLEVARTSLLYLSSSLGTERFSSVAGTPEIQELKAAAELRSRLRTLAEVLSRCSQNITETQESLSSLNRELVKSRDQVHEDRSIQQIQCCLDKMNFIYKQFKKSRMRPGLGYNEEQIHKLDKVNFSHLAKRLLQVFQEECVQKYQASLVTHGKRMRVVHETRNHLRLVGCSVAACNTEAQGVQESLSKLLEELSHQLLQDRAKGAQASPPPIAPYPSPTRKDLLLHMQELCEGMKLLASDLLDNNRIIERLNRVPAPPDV

serum albumin = serum albumin (Homo sapiens, UniProt P02768); assay: Binding affinity to human serum albumin; type: ADME; settings: read-out: PB
Sequence of serum albumin (P02768 whole entry): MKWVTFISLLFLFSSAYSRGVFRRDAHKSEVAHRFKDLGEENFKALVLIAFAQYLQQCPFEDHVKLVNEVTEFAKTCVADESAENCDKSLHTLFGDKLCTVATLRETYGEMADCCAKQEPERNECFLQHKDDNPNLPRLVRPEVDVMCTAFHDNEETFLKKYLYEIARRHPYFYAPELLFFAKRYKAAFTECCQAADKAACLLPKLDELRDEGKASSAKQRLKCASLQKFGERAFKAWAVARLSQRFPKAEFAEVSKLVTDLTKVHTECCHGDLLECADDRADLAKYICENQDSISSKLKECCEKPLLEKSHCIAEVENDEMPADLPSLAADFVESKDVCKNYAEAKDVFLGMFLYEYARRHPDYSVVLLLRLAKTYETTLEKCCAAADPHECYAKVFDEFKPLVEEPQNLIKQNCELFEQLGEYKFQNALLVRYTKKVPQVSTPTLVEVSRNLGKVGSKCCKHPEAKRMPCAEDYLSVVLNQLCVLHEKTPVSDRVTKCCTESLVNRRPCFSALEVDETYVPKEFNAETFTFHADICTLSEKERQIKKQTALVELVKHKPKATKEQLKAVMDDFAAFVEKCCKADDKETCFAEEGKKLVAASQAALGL

[4] = molecular target: Tyrosine-protein kinase BTK (Homo sapiens, UniProt Q06187); assay: Inhibition of BTK
Sequence of Tyrosine-protein kinase BTK (Q06187 whole entry): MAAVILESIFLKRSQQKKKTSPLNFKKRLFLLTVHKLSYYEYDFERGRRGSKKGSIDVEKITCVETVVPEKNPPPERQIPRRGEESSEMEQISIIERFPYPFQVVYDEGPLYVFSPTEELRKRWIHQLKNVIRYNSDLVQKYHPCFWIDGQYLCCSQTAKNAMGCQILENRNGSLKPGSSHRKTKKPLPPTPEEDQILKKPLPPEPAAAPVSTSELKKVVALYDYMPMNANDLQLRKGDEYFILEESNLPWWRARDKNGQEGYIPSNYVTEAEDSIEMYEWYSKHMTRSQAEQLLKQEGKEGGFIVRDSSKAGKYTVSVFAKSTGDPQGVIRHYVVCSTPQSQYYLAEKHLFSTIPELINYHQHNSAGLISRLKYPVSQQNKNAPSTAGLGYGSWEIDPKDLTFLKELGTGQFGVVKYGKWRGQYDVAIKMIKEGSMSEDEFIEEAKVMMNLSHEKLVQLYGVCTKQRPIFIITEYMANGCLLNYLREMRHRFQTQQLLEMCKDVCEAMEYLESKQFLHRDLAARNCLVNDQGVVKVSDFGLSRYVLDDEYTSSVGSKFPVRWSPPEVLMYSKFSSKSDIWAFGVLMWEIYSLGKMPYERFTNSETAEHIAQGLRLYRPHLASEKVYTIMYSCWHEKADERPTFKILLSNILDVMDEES

PBMC = assay: Antiinflammatory activity in human PBMC assessed as inhibition of LPS-induced TNF-alpha production; type: functional, cell-based
In short: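 Human peripheral blood mononuclear cells stimulated with LPS. Read-out is inhibition of TNF-α production, reported as pIC50.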

[5] = molecular target: T4, Serine/threonine-protein kinase TBK1 (Homo sapiens, UniProt Q9UHD2); assay: Inhibition of TBK-1
T4 sequence (Q9UHD2 whole entry): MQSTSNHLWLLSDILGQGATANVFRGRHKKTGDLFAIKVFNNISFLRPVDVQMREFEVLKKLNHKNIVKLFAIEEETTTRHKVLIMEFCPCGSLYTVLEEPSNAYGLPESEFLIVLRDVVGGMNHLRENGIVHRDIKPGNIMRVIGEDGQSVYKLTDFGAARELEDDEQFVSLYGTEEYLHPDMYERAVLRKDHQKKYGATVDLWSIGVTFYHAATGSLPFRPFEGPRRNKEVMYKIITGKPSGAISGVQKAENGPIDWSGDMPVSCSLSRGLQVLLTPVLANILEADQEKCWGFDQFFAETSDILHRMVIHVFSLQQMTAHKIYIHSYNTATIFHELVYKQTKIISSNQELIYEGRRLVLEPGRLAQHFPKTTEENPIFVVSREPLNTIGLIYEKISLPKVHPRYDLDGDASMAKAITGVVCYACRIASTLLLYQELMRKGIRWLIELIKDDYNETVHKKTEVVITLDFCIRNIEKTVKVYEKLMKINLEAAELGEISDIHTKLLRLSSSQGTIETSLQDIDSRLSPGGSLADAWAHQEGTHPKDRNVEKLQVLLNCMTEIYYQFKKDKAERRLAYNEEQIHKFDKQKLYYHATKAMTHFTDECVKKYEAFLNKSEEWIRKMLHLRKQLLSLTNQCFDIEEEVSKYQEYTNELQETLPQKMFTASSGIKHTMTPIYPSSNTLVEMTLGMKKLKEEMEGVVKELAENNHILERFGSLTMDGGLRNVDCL

[6] = Oral bioavailability in rat; type: ADME, organism-based; settings: in vivo
[7] = Aqueous solubility of the compound; type: physicochemical
[8] = molecular target: Macrophage colony-stimulating factor 1 receptor (Homo sapiens, UniProt P07333); assay: Inhibition of c-FMS
Sequence of Macrophage colony-stimulating factor 1 receptor (P07333 whole entry): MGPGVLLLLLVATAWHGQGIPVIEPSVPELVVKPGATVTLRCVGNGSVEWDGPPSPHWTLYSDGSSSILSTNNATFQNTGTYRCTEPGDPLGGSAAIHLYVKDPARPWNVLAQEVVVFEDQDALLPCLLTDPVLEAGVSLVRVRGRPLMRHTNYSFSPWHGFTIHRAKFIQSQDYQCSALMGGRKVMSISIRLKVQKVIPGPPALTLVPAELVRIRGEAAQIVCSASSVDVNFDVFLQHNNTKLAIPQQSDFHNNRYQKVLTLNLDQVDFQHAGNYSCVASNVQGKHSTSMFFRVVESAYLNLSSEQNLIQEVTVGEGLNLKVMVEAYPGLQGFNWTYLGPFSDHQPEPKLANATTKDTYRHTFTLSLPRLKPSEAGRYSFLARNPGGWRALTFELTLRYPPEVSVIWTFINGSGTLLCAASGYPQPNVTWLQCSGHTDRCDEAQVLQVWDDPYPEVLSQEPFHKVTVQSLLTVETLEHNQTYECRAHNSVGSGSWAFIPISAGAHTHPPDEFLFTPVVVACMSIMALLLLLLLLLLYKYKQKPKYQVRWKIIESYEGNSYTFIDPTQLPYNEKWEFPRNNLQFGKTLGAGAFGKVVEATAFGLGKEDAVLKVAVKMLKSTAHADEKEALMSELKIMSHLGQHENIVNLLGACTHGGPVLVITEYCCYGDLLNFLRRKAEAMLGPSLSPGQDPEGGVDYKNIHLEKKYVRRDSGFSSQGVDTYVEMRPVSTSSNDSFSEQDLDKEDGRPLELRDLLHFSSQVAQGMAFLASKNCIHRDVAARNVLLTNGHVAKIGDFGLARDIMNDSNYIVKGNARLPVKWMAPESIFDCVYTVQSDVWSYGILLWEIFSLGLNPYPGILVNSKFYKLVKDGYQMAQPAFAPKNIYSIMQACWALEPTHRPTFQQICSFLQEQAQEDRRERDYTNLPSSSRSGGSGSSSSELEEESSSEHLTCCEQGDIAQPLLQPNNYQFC

Compound | IC50 [1] [µM] | IC50 [2] [µM] | other results
NC(=O)c1cc(Br)cc2c3c([nH]c12)CCCC3 | 2.51 | – | –
O=C(O)c1cc(-c2ccccc2)cc2cc[nH]c12 | > 15.8 | – | –
NC(=O)c1cc(-c2ccccc2)cc2cc[nH]c12 | 1.58 | 10 | –
N#Cc1cccc(-c2cc(C(N)=O)c3[nH]ccc3c2)c1 | 1.58 | 10 | –
CS(=O)(=O)Nc1ccc(-c2cc(C(N)=O)c3[nH]ccc3c2)cc1 | 0.501 | 3.98 | –
NC(=O)c1cc(-c2ccccc2Cl)cc2cc[nH]c12 | 6.31 | > 15.8 | –
NC(=O)c1cc(-c2cccc(Cl)c2)cc2cc[nH]c12 | 0.794 | 5.01 | –
NC(=O)c1cc(-c2ccc(Cl)cc2)cc2cc[nH]c12 | 0.316 | 6.31 | –
NC(=O)c1cc(-c2cccc(CO)c2)cc2cc[nH]c12 | 2.51 | 15.8 | –
NC(=O)c1cc(-c2ccc(CO)cc2)cc2cc[nH]c12 | 1.26 | 15.8 | –
COc1ccncc1-c1cc(C(N)=O)c2[nH]ccc2c1 | 1.58 | 12.6 | –
NC(=O)c1cc(-c2cc3ccccc3o2)cc2cc[nH]c12 | 0.501 | 3.98 | –
NC(=O)c1cc(-c2ccccc2)cc2c(C3CCCNC3)c[nH]c12 (centres undefined) | 0.158 | 1.58 | IC50 [3]: > 3.16 µM; fraction unbound (serum albumin): 0.09; IC50 [4]: 1.26 µM; IC50 (PBMC): 0.631 µM; IC50 [5]: > 3.16 µM; bioavailability [6]: 22%; solubility [7]: 136 µg/mL (≈ 426 µM); IC50 [8]: 1.58 µM
NC(=O)c1cc(-c2ccccc2)cc2c(C3CCNCC3)c[nH]c12 | 0.501 | 10 | –
CC(C)S(=O)(=O)N1CCC(c2c[nH]c3c(C(N)=O)cc(-c4ccccc4)cc23)CC1 | 0.02 | 3.16 | –
CCS(=O)(=O)N1CCC(c2c[nH]c3c(C(N)=O)cc(-c4ccccc4)cc23)CC1 | 0.0251 | 2 | –
NC(=O)c1cc(-c2ccccc2)cc2c(C3CCN(S(=O)(=O)c4ccc(Cl)cc4)CC3)c[nH]c12 | 0.398 | 7.94 | –
CCc1ccc(-c2cc(C(N)=O)c(NC(N)=O)s2)cc1 | 0.00794 | – | –
CN(C)C(=O)c1cc(-c2ccccc2)cc2cc[nH]c12 | > 15.8 | – | –
NC(=O)c1cc(-c2cncnc2)cc2cc[nH]c12 | 5.01 | 15.8 | –
